Bioassay records as filed in PubChem.
Sampled rows, rich in hits. Any-hit rate of the full collection: about 2.9%.
CAL PDZ FP-1: CAL PDZ peptide-binding inhibitors, primary screen, biochemical, fluorescence polarization, Cer-tagged CAL PDZ, HTS | purified CAL PDZ, TMR-peptide fluorescence polarization, 1 h | inhibition, % at 20 µM | hit rate 0.02% among 330,000 | AID 504414, 2011;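 active = highest replicate inhibition of at least 40%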;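 also: plate controls were DMSO neutral control wells for no effect and unlabeled competitor peptide control wells for full effect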
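Read-out basis: mP drop reported as inhibition | Assay system: Tagged CAL PDZ protein CerCALP, purified | Benchmarks: Unlabelled peptide for full inhibition, DMSO wells as neutral | Schedule: 1 h incubation at room temperature before polarization reading | Buffer or medium: Sodium phosphate/NaCl buffer pH 7.4 with TCEP, IgG, Thesit | Doses: Single point, 20 µM | Measured by: Fluorescence polarization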
S100A4 MyoIIA: inhibitors of S100A4-myosin IIA peptide binding, primary screen, biochemical, fluorescence polarization, TAMRA-MyoIIA peptide. inhibition, % at 10.7 µM. Protein S100-A4 (Homo sapiens), P26447. hit rate 0.14% among 360,000. AID 652163, 2013;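 active = mean inhibition of at least 70% across replicates, with every replicate also reaching that level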
Target sequence (P26447 whole entry, looked up): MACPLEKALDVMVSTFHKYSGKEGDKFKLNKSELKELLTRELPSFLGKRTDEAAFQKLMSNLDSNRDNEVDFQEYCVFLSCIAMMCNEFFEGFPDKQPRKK
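Test system: S100A4 monomer protein. Medium: HEPES buffer with Ca2+, pH 7.2. Reagent: fluorescent myosin IIA peptide, 5 nM. Compound dosing: single-point compound testing. Timing: 5 min between mix addition and reading. Benchmarks: DMSO neutral and TFP positive wells.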
CAL PDZ FP-2: untagged CAL PDZ binding inhibitors, primary screen, biochemical, fluorescence polarization, HTS. purified CAL PDZ, TMR-peptide fluorescence polarization, 1 h. hit rate 0.92% among 300,000. inhibition, % at 24.9 µM. Golgi-associated PDZ and coiled-coil motif-containing protein (Homo sapiens), Q9HD26;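 active = mean inhibition of at least 30% with at least half of replicates also reaching 30%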;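 also: 0% = DMSO neutral control and 100% = excess unlabeled competitor peptide PRC23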
DENV2 CPE rescue: inhibitors of DENV2 cytopathic effect, primary screen, cell-based, plate reader, single concentration; DENV2-infected cells, cytopathic effect rescue; CPE inhibition, % at 9.99 µM; hit rate 1.7% among 350,000; AID 651640, 2012; in the data active = CPE inhibition above about 20%, passing the limit was not always enough; tested in BHK-21 cells;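 also: 0% = median of neutral control wells and 100% = median of positive control wells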
ERAP1 inh: human ERAP1 aminopeptidase inhibitors, primary screen, biochemical, single point, plate reader; Endoplasmic reticulum aminopeptidase 1 (Homo sapiens), Q9NZ08; recombinant ERAP1, Leu-AMC fluorescence, 60 min; inhibition, % at 10.7 µM; hit rate 0.15% among 340,000; AID 652197, 2013;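 active = mean replicate inhibition of at least 30%, or all replicates individually reaching that 30% level; inactive = mean below 30% and not every replicate reaching it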;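 also: 0% = neutral control wells and 100% = L-leucinethiol positive control wells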
SIRT5 block: SIRT5 desuccinylase inhibitors, primary screen, biochemical, fluorescence imaging, single point, set 5; NAD-dependent protein deacylase sirtuin-5, mitochondrial (Homo sapiens), Q9NXA8; Purified SirT5, succinyl-peptide AMC, trypsin-coupled fluorescence; inhibition, % at 15 µM; hit rate 1.1% among 330,000; AID 652115, 2013; in the data active = inhibition above about 15%
Target sequence (Q9NXA8 whole entry, looked up): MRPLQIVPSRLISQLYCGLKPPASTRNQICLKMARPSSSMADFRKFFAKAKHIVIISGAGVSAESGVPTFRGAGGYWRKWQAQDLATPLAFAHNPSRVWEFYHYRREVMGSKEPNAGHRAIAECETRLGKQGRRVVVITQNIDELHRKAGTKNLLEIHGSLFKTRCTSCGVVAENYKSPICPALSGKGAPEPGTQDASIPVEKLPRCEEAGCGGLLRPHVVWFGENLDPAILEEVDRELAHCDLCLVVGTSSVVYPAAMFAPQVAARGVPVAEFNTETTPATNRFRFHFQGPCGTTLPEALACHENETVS
An asterisk follows results filed as active; ? = inconclusive; nt = not tested or not shown; ! = a repeat was not active.

SMILES	CAL PDZ FP-1	S100A4 MyoIIA	CAL PDZ FP-2	DENV2 CPE rescue	ERAP1 inh	SIRT5 block
COc1ccc2c3c(n(C)c2c1)[C@H](CO)NCC31CN(C(=O)Nc2ccccc2F)C1	nt	-6	nt	41*	-1	1
COCCCNc1oc(-c2ccccc2OC)nc1C#N	nt	nt	-4	nt	nt	nt
CN1C(C(=O)NCCc2cccs2)CC2Cn3c(nc4cc(Cl)c(Cl)cc43)C21 (centres undefined)	0	-3	-4	80*	-2	nt
C[C@H]1CN([C@@H](C)CO)C(=O)c2cc(NC(=O)C3CC3)ccc2O[C@H]1CN(C)S(=O)(=O)c1cccs1	nt	-6	nt	36*	-4	-21
C[C@H]1CN([C@@H](C)CO)S(=O)(=O)c2ccc(-c3cccnc3)cc2O[C@@H]1CN(C)C(=O)CC1CC1	nt	1	nt	-6	-5	-1
COc1ccccc1NC(=O)CN1CCN(c2ccccc2)CC1	-2	-8	-2	5	-1	-9
C[C@@H]1CCCCO[C@@H](CN(C)C(=O)c2ccncc2)[C@H](C)CN([C@H](C)CO)C(=O)c2cc(N(C)C)ccc2O1	nt	4	nt	10	-8	1
c1cc(-c2ccc3c(c2)CCO3)n2cnnc2c1	nt	0	nt	0	3	-2
Cn1c(Cc2cccs2)n[nH]c1=S	0	nt	38*	nt	nt	nt
CCCn1c(SCC(=O)Nc2nccs2)nnc1-c1cccnc1	nt	nt	6	nt	nt	nt
Cc1ccc(N(CC(=O)N2CCOCC2)S(C)(=O)=O)cc1Cl	3	2	-1	3	-5	16*
C[C@@H]1CN([C@H](C)CO)S(=O)(=O)c2ccc(-c3cncnc3)cc2O[C@H]1CN(C)Cc1ccncc1	nt	6	nt	5	1	17*
CN(C)C(=O)c1cccc(-c2ccccc2[C@H]2[C@@H](C#N)N(C(=O)C3CCC3)[C@H]2CO)c1	nt	7	nt	7	4	3
Cc1ccc(S(=O)(=O)N(C)C[C@@H]2OCCCC[C@H](C)Oc3ccc(NC(=O)CCC(F)(F)F)cc3C(=O)N([C@H](C)CO)C[C@@H]2C)cc1	nt	-2	nt	-5	0	5
Cc1c(NS(=O)(=O)c2ccc(N=NN(C)C)cc2)c(=O)n(-c2ccccc2)n1C	0	-6	-1	-5	1	18*
O=C1O[C@@H](c2ccccc2)[C@@H](c2ccccc2)N2[C@@H](c3ccc(OCCO)cc3)[C@]3(C(=O)Nc4ccc(C#CC5=CCCCC5)cc43)[C@@H](C(=O)N3CCN(c4ncccn4)CC3)[C@H]12	nt	-4	nt	2	1	7
COc1ccc(Cc2n[nH]c(=S)n2-c2cc(C)ccc2C)cc1OC	nt	3	nt	96*	3	nt
COc1ccc(NC2CCCN(C(=O)CCc3ccccc3F)C2)cc1 (centres undefined)	0	-3	78*	3	2	-3
CC(C)NC(=O)N(C)C[C@@H]1OCCCC[C@@H](C)Oc2ccc(NS(=O)(=O)c3cccs3)cc2C(=O)N([C@H](C)CO)C[C@@H]1C	nt	18	nt	55*	7	-3
Cc1ccc(S(=O)(=O)Nc2ccc3c(c2)C(=O)N([C@@H](C)CO)C[C@@H](C)[C@H](CN(C)S(=O)(=O)c2cn(C)cn2)OCCCC[C@@H](C)O3)cc1	nt	-5	nt	21*	-4	-1
C[C@@H]1CCCCO[C@@H](CN(C)C(=O)Nc2ccc3c(c2)OCO3)[C@H](C)CN([C@@H](C)CO)C(=O)c2cc(NC(=O)Nc3ccc(C(F)(F)F)cc3)ccc2O1	nt	1	nt	1	-1	-3
COc1ccccc1-c1ccc([C@H]2[C@@H](CO)N[C@@H]2CNC(=O)C2CCCC2)cc1	nt	4	nt	25*	1	0
COc1ccc(C)cc1N(CC(=O)NC1CCCC1)C(=O)Cn1nnc(-c2ccc(C)o2)n1	0	-3	103*	-1	-3	2
O=C(N[C@@H]1CC[C@H](CCNS(=O)(=O)c2ccc(Cl)cc2)O[C@H]1CO)c1ccccn1	nt	51	nt	0	-1	4
C=CC[N+](C)(C)CCCNC(=O)/C=N/O	0	0	-1	-6	69*	1
SMILES	CAL PDZ FP-1	S100A4 MyoIIA	CAL PDZ FP-2	DENV2 CPE rescue	ERAP1 inh	SIRT5 block
O=C(C[C@H]1CC[C@H](NC(=O)c2ccccc2)[C@@H](CO)O1)NCCc1ccncc1	nt	9	nt	-2	-2	-6
COc1ccccc1C(=O)NC(CCSC)C(=O)NC1CC1 (centres undefined)	-2	7	62*	-8	-3	0
C[C@@H]1CN([C@@H](C)CO)C(=O)Cc2cc(NS(=O)(=O)c3cccs3)ccc2O[C@H]1CN(C)Cc1ccc(C(F)(F)F)cc1	nt	-7	nt	-5	-1	16*
COc1ccc2c3c([nH]c2c1)[C@H](CO)N(Cc1ccccc1F)CC31CN(C)C1	nt	nt	nt	-1	nt	nt
CCCN(C)C[C@@H]1OCCCC[C@@H](C)Oc2ccc(NC(=O)NC(C)C)cc2C(=O)N([C@@H](C)CO)C[C@@H]1C	nt	13	nt	?	-2	3
O=C1C(=C2CCc3ccccc32)Cc2ccccc21	nt	-14	nt	-4	-4	-2
COc1ccc2c3c(n(C)c2c1)[C@@H](CO)N(C(=O)C1CCC1)CC31CCN(C(=O)Nc2cccc(F)c2)CC1	nt	-41	nt	3	0	1
O=C(NCC[C@@H]1CC[C@@H](NC(=O)C2CCCC2)[C@@H](CO)O1)c1ccc(F)cc1	nt	8	nt	-10	-1	1
Cc1ccc2[nH]c(C)c(/C=C/c3cc[n+](C)cc3)c2c1	1	-38	2	2	16	10
CC(=O)N(C)C[C@H]1Oc2ncc(C#Cc3ccncc3)cc2C(=O)N([C@@H](C)CO)C[C@H]1C	nt	-5	nt	?	2	1
O=C(CN1CCCc2ccccc21)NC(=O)NC1CCCCC1	-1	3	82*	-3	4	-3
CC(C)CCn1c(N2CCC(C(N)=O)CC2)nc2c1c(=O)[nH]c(=O)n2C	nt	-3	42*	nt	2	-2
Cc1ccc(NC(=O)CN2C(=O)S/C(=C\c3ccccn3)C2=O)cc1	-1	0	85*	nt	1	-2
COc1ccc(S(=O)(=O)Nc2ccc3c(c2)CC(=O)N([C@@H](C)CO)C[C@H](C)[C@H](CN(C)Cc2ccc(C(F)(F)F)cc2)O3)cc1	nt	2	nt	6	-1	22*
CCOC(=O)C1=C(C)NC(C)=C(C(=O)OCC)C1c1ccc(Br)o1	-2	0	179*	-11	0	0
COc1ccc(S(=O)(=O)N[C@@H]2CC[C@H](CC(=O)N3CCN(c4ccccc4)CC3)O[C@H]2CO)cc1	nt	-3	nt	2	-1	3
